# Published values of several laboratories.
# Protocols differ between the studies behind these lines.
# Target: Serine/threonine-protein kinase PAK 4 (PAK4, Homo sapiens, UniProt O96013)
SMILES,effect on,mode,technique,tested at,notes,endpoint,value
COc1ccc2[nH]c3c4[nH]c5ccc(OC)cc5c4c4c(c3c2c1)C(=O)NC4=O,binding,,,1 µM,,remaining binding,90%
C1=C/COCc2cc(ccc2OCCN2CCCC2)Nc2nccc(n2)-c2cccc(c2)COC/1,binding,,,0.1 µM,,remaining binding,94%
Cc1cc(O)c(-c2ccc([C@@H](C)CN(C)C)cc2)c2c1[nH]c(=O)c1sccc12,cell-free assay,inhibitor,,0.1 µM,lysate,inhibition,-7.15%
CC(C)S(=O)(=O)c1ccc2nccc(Nc3ccc4sc(C5CCCC5)nc4c3)c2c1,enzyme activity,inhibitor,,1 µM,,activity vs control,104%
N#Cc1ccc(NC(=O)Nc2ccccc2)cc1,cell-free assay,,competition with immobilised ligand,25 µM,,remaining binding,85%
C=CC(=O)N1CCC[C@@H](n2nc(-c3ccc(Oc4ccccc4)cc3)c3c(N)ncnc32)C1,enzyme activity,inhibitor,,1 µM,,inhibition,6%
CCCCC(=O)Nc1ccc(-c2ccc3ncn(CCC)c(=O)c3c2)cn1,binding,,competition with immobilised ligand,0.5 µM,,remaining binding,98%
C[C@H]1CC[C@H](n2c3cnccc3c3cnc(Nc4ccc5c(n4)CCN(C(=O)CO)C5)nc32)CC1,cell-free assay,,,1 µM,,remaining signal,92%
CC#CC(=O)N1CCC[C@H]1c1nc(-c2ccc(C(=O)Nc3ccccn3)cc2)c2c(N)nccn12,enzyme activity,inhibitor,,1 µM,,inhibition,0%
COc1ccc2oc(-c3ccc4nc(N)oc4c3)c/c(=N\c3ccccc3NC(=O)CCN)c2c1,binding,,,1 µM,,remaining binding,104%
